Test results published in ChEMBL document CHEMBL3763017, “Synthesis and evaluation of dual antiplatelet activity of bispidine derivatives of N-substituted pyroglutamic acids” (Eur J Med Chem, 2016).
Calls of active or inactive are those of the source. The rule behind the calls is not given here.

Legend:
[1] = tested on: Mus musculus; experiment: Antithrombotic activity in Swiss albino mouse assessed as protection against collagen-epinephrine induced pulmonary thromboembolism at 30 umol/kg, po after 1 hr; assay type: functional
How it was run: (§1)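 Male Swiss albino mice (18–22 g) dosed orally in 0.5% carboxymethyl cellulose 1, 2, 4, 6, 12 or 24 h before challenge. Collagen (150 μg/ml) plus adrenaline (50 μg/ml) injected into the tail vein. Dead or hind-limb-paralysed mice counted over 15 min and expressed as % protection. Ten mice per drug group, five for vehicle.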

[2] = Antiplatelet activity in human platelet rich plasma assessed as inhibition of collagen-induced platelet aggregation at 30 uM preincubated for 5 mins followed by collagen stimulation by turbidimetry; assay type: functional
How it was run: (§2)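 Human PRP (1×10^8 platelets/ml) from healthy-donor blood spun at 1000 rpm for 10 min. Pre-treated 5 min with compound or 0.4% DMSO vehicle, then agonist added at 37 °C. Light-transmission aggregometry run at least 5–10 min; % aggregation calculated. Single-point screens at 30 μM, n = 3; mean ± SEM.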

[3] = Antiplatelet activity in human platelet rich plasma assessed as inhibition of U46619-induced platelet aggregation at 30 uM preincubated for 5 mins followed by U46619 stimulation by turbidimetry; assay type: functional; how it was run: as §2
[4] = tested on: Mus musculus; experiment: Antithrombotic activity in ferric chloride-induced Swiss albino mouse arterial thrombosis model assessed as prolonged time to occlusion at 20 umol/kg, po measured after 4 hrs (reference value: 9.5 +/- 0.4 mins); assay type: functional
[5] = tested on: Platelet; experiment: Inhibition of U46619-induced protein tyrosine phosphorylation in human platelets preincubated at 3 to 100 uM for 5 mins followed by U46619 stimulation for 10 mins by Western blot analysis; assay type: functional, cell-based
How it was run: (§3)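 Washed human platelets in Tyrode-HEPES pH 7.4 preincubated 5 min at 37 °C with 0.4% DMSO or compound (3–100 μM). Stimulated 10 min with collagen (1 μg/ml) or U46619 (0.25 μg/ml). Stopped with boiling Laemmli buffer; SDS-PAGE and anti-phosphotyrosine (4G10) immunoblot. Three separate experiments.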

[6] = tested on: Platelet; experiment: Inhibition of collagen-induced protein tyrosine phosphorylation in human platelets preincubated at 3 to 100 uM for 5 mins followed by collagen stimulation for 10 mins by Western blot analysis; assay type: functional, cell-based; how it was run: as §3
[7] = tested on: Platelet; experiment: Inhibition of human platelet adhesion over collagen at 30 uM for 15 mins in absence of Mg2+ by microplate reader analysis; assay type: functional; settings: 0.25 h
How it was run: (§4)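 Wells coated overnight with fibrillar type I collagen and blocked with BSA. Washed platelets (1×10^8/ml) preincubated 15 min at 37 °C with compound or DMSO, then allowed to adhere 1 h at room temperature in Tyrode-HEPES with 1 mM Mg2+ or with Mg2+ replaced by 50 μM EDTA. Adherent cells quantified with p-nitrophenyl phosphate in citrate pH 5.4 (60 min, 25 °C), NaOH stop, A405.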

[8] = tested on: Platelet; experiment: Inhibition of human platelet adhesion over collagen for 15 mins in absence of Mg2+ by microplate reader analysis; assay type: functional, cell-based; how it was run: as §4
[9] = tested on: Platelet; experiment: Inhibition of human platelet adhesion over collagen at 300 uM for 15 mins in absence of Mg2+ by microplate reader analysis; assay type: functional, cell-based; how it was run: as §4
[10] = tested on: Platelet; experiment: Inhibition of human platelet adhesion over collagen at 300 uM for 15 mins in presence of Mg2+ by microplate reader analysis; assay type: functional, cell-based; how it was run: as §4
[11] = tested on: Platelet; experiment: Inhibition of human platelet adhesion over collagen at 30 uM for 15 mins in presence of Mg2+ by microplate reader analysis; assay type: functional; settings: 0.25 h; how it was run: as §4
[12] = tested on: Platelet; experiment: Inhibition of human platelet adhesion over collagen for 15 mins in presence of Mg2+ by microplate reader analysis; assay type: functional, cell-based; how it was run: as §4
[13] = tested on: Plasma; experiment: Anticoagulant activity in human plasma assessed as activated partial thromboplastin time at 30 to 300 uM; assay type: functional, cell-free
How it was run: (§5)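 Human plasma from healthy donors, blood collected in CPD 1:7 and spun twice to give platelet-poor plasma. TT, PT and aPTT determined with commercial kits on a coagulometer. Hirudin 1 μg/ml served as reference anticoagulant; 0.4% DMSO vehicle.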

[14] = tested on: Plasma; experiment: Anticoagulant activity in human plasma assessed as prothrombin time at 30 to 300 uM; assay type: functional, cell-free; how it was run: as §5
[15] = tested on: Plasma; experiment: Anticoagulant activity in human plasma assessed as thrombin time at 30 to 300 uM; assay type: functional, cell-free; how it was run: as §5
[16] = Antiplatelet activity in human platelet rich plasma assessed as inhibition of collagen-induced platelet aggregation preincubated for 5 mins followed by collagen stimulation by turbidimetry; assay type: functional
[17] = Antiplatelet activity in human platelet rich plasma assessed as inhibition of U46619-induced platelet aggregation preincubated for 5 mins followed by U46619 stimulation by turbidimetry; assay type: functional
[18] = tested on: Platelet; experiment: Antiplatelet activity in human platelet rich plasma assessed as inhibition of ADP-induced platelet aggregation up to 300 uM preincubated for 5 mins followed by ADP stimulation by turbidimetry; assay type: functional
[19] = tested on: Platelet; experiment: Antiplatelet activity in human platelet rich plasma assessed as inhibition of TRAP-induced platelet aggregation up to 300 uM preincubated for 5 mins followed by TRAP stimulation by turbidimetry; assay type: functional
[20] = tested on: Platelet; experiment: Antiplatelet activity in human platelet rich plasma assessed as inhibition of CRP-XL-induced platelet aggregation up to 300 uM preincubated for 5 mins followed by CRP-XL stimulation by turbidimetry; assay type: functional
[21] = tested on: Platelet; experiment: Antiplatelet activity in human platelet rich plasma assessed as inhibition of ristocetin-induced platelet aggregation up to 300 uM preincubated for 5 mins followed by ristocetin stimulation by turbidimetry; assay type: functional
[22] = tested on: Platelet; experiment: Antiplatelet activity in human platelet rich plasma assessed as inhibition of arachidonic acid-induced platelet aggregation up to 300 uM preincubated for 5 mins followed by arachidonic acid stimulation by turbidimetry; assay type: functional
[23] = Antiplatelet activity in human platelet rich plasma assessed as inhibition of arachidonic acid-induced platelet aggregation at 300 to 500 uM preincubated for 5 mins followed by arachidonic acid stimulation by turbidimetry; assay type: functional
[24] = tested on: Mus musculus; experiment: Antithrombotic activity in Swiss albino mouse assessed as protection against collagen-epinephrine induced pulmonary thromboembolism at 30 umol/kg, po after 4 hrs; assay type: functional; how it was run: as §1
[25] = tested on: Mus musculus; experiment: Toxicity in Swiss albino mouse assessed as bleeding time at 30 umol/kg, po administered as single dose measured after 1 hr (reference value: 3.5 +/- 0.3 mins); assay type: organism-based; settings: in vivo
[26] = tested on: Mus musculus; experiment: Toxicity in Swiss albino mouse assessed as bleeding time at 30 umol/kg, po administered as single dose measured after 4 hrs (reference value: 3.5 +/- 0.3 mins); assay type: organism-based; settings: in vivo
[27] = tested on: Aorta; experiment: Inhibition of U46619-induced vasocontraction in Sprague-Dawley rat thoracic aoritc rings at 30 uM (reference value: 89.8 +/- 8.5%); assay type: functional; parameters: scale not given: the % may be the effect or the level left
[28] = tested on: Aorta; experiment: Inhibition of U46619-induced vasocontraction in Sprague-Dawley rat thoracic aoritc rings at 15 uM (reference value: 89.8 +/- 8.5%); assay type: functional; parameters: scale not given: the % may be the effect or the level left
[29] = tested on: Aorta; experiment: Inhibition of U46619-induced vasocontraction in Sprague-Dawley rat thoracic aoritc rings at 3 and 5 uM; assay type: functional
[30] = tested on: Aorta; experiment: Inhibition of KCl-induced vasocontraction in Sprague-Dawley rat thoracic aoritc rings; assay type: functional
[31] = tested on: Mus musculus; experiment: Antithrombotic activity in ferric chloride-induced Swiss albino mouse arterial thrombosis model assessed as prolonged time to occlusion at 30 umol/kg, po measured after 4 hrs (reference value: 9.5 +/- 0.4 mins); assay type: functional

In the case of `CC(C)(C)OC(=O)N1CC2CC(C1)CN(C(=O)[C@@H]1CCC(=O)N1Cc1ccc(Cl)cc1)C2`, the Activity [1] is reported as 30% and the inhibition at 30 µM [2] is reported as 6%.

In the case of `Cc1ccc(S(=O)(=O)N2CC3CC(CN(C(=O)[C@@H]4CCC(=O)N4Cc4ccccc4Br)C3)C2)cc1`, the Activity [1] is reported as 55% and the inhibition at 30 µM [2] is reported as 16.8%.

In the case of `Cc1ccc(CN2C(=O)CC[C@H]2C(=O)N2CC3CC(CN(Cc4ccc(Br)cc4)C3)C2)cc1`, the inhibition at 30 µM [3] is reported as 52%, the Activity [1] is reported as 50% and the inhibition at 30 µM [2] is reported as 61%.

With `CC(C)(C)OC(=O)N1CC2CC(C1)CN(C(=O)[C@@H]1CCC(=O)N1Cc1ccccc1Br)C2` the Activity [1] was 50% and the inhibition at 30 µM [2] was 2%.

Work on `COc1ccc(CN2C(=O)CC[C@H]2C(=O)N2CC3CC(CN(C(=O)OC(C)(C)C)C3)C2)cc1` yielded an Activity [1] of 45% and an inhibition at 30 µM [2] of 10%.

In the case of `O=C([C@@H]1CCC(=O)N1Cc1ccccc1Br)N1CC2CC(CN(Cc3ccccc3)C2)C1`, the Time [4] is reported as 13.3 min, the inhibition [5] is reported as “Active” and the inhibition [6] is reported as “Active”. For the same compound, the inhibition at 30 µM [7] was 27%, the inhibition [8] was “Dose-dependent effect” and the inhibition [9] was “Active”. For the same compound, the inhibition [10] was “Active”, the inhibition at 30 µM [11] was 27% and the inhibition [12] was “Dose-dependent effect”. The Activity [13] was “inactive”, the Activity [14] was “inactive” and the Activity [15] was “inactive”. It also gave an inhibition at 30 µM [3] of 79%, an Activity [1] of 40% and an inhibition at 30 µM [2] of 86%. The IC50 [16] was 1.7 µM, the IC50 [17] was 7.7 µM and the inhibition [18] was “inactive”. For the same compound, the inhibition [19] was “inactive”, the inhibition [20] was “inactive” and the inhibition [21] was “inactive”. For the same compound, the inhibition [22] was “inactive”, the “inhibition (INH)” value [23] was 50% and the Activity [24] was 60%. The Time [25] was 3.4 min, the Time [26] was 4.3 min and the Activity [27] was 14.2%. The Activity [28] was 21.8%, the inhibition [29] was “inactive” and the inhibition [30] was “inactive”. It also gave a Time [31] of 20 min.

In the case of `Cc1ccc(CN2C(=O)CC[C@H]2C(=O)N2CC3CC(CN(Cc4ccc(Cl)cc4)C3)C2)cc1`, the inhibition at 30 µM [3] is reported as 81%, the Activity [1] is reported as 35% and the inhibition at 30 µM [2] is reported as 67%.

Compound `Cc1ccc(CN2C(=O)CC[C@H]2C(=O)N2CC3CC(C2)CN(S(=O)(=O)c2ccc(C)cc2)C3)cc1` has an Activity [1] of 40% and an inhibition at 30 µM [2] of 37.5%.

For `CC(C)(C)OC(=O)N1CC2CC(C1)CN(C(=O)[C@@H]1CCC(=O)N1Cc1cccc3ccccc13)C2`, the Activity [1] was 30% and the inhibition at 30 µM [2] was 11%.

`Cc1ccc(CN2C(=O)CC[C@H]2C(=O)N2CC3CC(CN(C(=O)OC(C)(C)C)C3)C2)cc1` gave an Activity [1] of 40% and an inhibition at 30 µM [2] of 25%.

For `O=C([C@@H]1CCC(=O)N1Cc1ccc(Cl)cc1)N1CC2CC(CN(Cc3ccccc3)C2)C1`, the inhibition at 30 µM [3] was 80%, the Activity [1] was 30% and the inhibition at 30 µM [2] was 52%.

`Cc1ccc(CN2C(=O)CC[C@H]2C(=O)N2CC3CC(CN(Cc4ccccc4Br)C3)C2)cc1` showed an inhibition at 30 µM [3] of 70%, an Activity [1] of 30% and an inhibition at 30 µM [2] of 67%.

For `O=C([C@@H]1CCC(=O)N1S(=O)(=O)c1ccccc1)N1CC2CC(CN(Cc3ccccc3)C2)C1`, the Activity [1] was 30% and the inhibition at 30 µM [2] was 29%.
